# From ChEMBL document CHEMBL1157486, “2-Substituted-16-ene-22-thia-1alpha,25-dihydroxy-26,27-dimethyl-19-norvitamin D3 analogs: Synthesis, biological evaluation, and crystal structure” (Bioorg Med Chem, 2008)
# pEC50: −log10 of the molar value. Values joined by “and” are separate entries in the source; they are usually repeats but may differ in a detail not shown here. Equal entries are not always repeated.
# Legend:
# [1] = molecular target: T1, Vitamin D3 receptor (Rattus norvegicus) (UniProt P13053); assay: Displacement of [3H]1-alpha,25-(OH)2D3 from rat recombinant VDR expressed in Escherichia coli BL21 (DE3)
# T1 sequence (whole entry): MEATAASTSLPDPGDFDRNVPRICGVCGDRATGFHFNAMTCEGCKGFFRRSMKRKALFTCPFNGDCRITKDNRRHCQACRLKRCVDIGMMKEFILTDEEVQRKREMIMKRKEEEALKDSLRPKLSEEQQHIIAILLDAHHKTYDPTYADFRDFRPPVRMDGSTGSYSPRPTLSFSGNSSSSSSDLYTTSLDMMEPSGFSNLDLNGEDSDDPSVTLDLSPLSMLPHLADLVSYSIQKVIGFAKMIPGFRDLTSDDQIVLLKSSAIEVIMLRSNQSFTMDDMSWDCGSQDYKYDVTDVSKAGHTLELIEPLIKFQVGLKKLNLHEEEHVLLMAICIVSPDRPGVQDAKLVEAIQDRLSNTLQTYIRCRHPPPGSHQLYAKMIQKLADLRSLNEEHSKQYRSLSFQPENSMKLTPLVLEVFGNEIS
# Procedure, shortened: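 Rat VDR-LBD lysate (sonicated cells) diluted ~1000-fold in 50 mM Tris pH 7.5 with 100 mM KCl, 5 mM DTT, 0.5% CHAPS and BSA 100 µg/mL. Ligand in EtOH preincubated 1 h at room temperature, then [3H]1α,25-(OH)2D3 (~5000 dpm) added for 18 h at 4 °C. Free ligand removed with dextran-coated charcoal, and bound fraction counted by scintillation. At least twice in duplicate.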
# Bone marrow cell = assay: Effect on osteoclast formation in ddY mouse bone marrow cells co cultured with […] after 7 days
# [2] = molecular target: Vitamin D3 receptor (Homo sapiens) (UniProt P11473); assay: Increase in human VDR-mediated transcriptional activity in african green monkey COS7 cells after 24 hrs by luciferase assay
# [3] = Mus musculus, ddY, Bone marrow cell, 168 h
SMILES,Activity [1],pEC50 [2],also measured
CCC(O)(CC)CCS[C@@H](C)C1=CC[C@H]2/C(=C/C=C3C[C@@H](O)C[C@H](O)C3)CCC[C@]12C,100%,–,–
[H][C@@]12CC=C([C@@H](C)SCC(O)(CC)CC)[C@@]1(C)CCC/C2=C\C=C1/C[C@@H](O)[C@H](OCCO)[C@H](O)C1 (stereo partly specified),–,10.62,pEC50 (Bone marrow cell; [3]): 9.66
CCC(O)(CC)CS[C@H](C)C1=CC[C@H]2/C(=C/C=C3C[C@@H](O)C[C@H](O)C3)CCC[C@]12C,6%,–,–
[H][C@@]12CC=C([C@@H](C)SCC(O)(CC)CC)[C@@]1(C)CCC/C2=C\C=C1\C[C@@H](O)[C@@](C)(O)[C@H](O)C1 (stereo partly specified),–,9.92,–
[H][C@@]12CC=C([C@@H](C)SCC(O)(CC)CC)[C@@]1(C)CCC/C2=C\C=C1/C[C@@H](O)[C@@](C)(O)[C@H](O)C1 (stereo partly specified),–,8.35,–
CCC(O)(CC)CSC(C)C1=CCC2/C(=C/C=C3\C[C@@H](O)[C@H](OCCO)[C@H](O)C3)CCC[C@]12C (stereo partly specified),–,11.68,pEC50 (Bone marrow cell; [3]): 10.46
CCC(O)(CC)CS[C@H](C)C1=CC[C@H]2/C(=C/C=C3C[C@@H](O)C(=CCO)[C@H](O)C3)CCC[C@]12C [listing 1 of 2 here],–,10.54,–
CCC(O)(CC)CCCS[C@H](C)C1=CC[C@H]2/C(=C/C=C3C[C@@H](O)C[C@H](O)C3)CCC[C@]12C,8%,–,–
CCC(O)(CC)CSC(C)C1=CCC2/C(=C/C=C3C[C@@H](O)C(=CCO)[C@H](O)C3)CCC[C@]12C (stereo partly specified) [listing 1 of 2 here],–,10.07,–
CCC(O)(CC)CSC(C)C1=CCC2/C(=C/C=C3C[C@@H](O)C(=CCO)[C@H](O)C3)CCC[C@]12C (stereo partly specified) [listing 2 of 2 here],–,10.59,–
CCC(O)(CC)CCS[C@H](C)C1=CC[C@H]2/C(=C/C=C3C[C@@H](O)C[C@H](O)C3)CCC[C@]12C,4%,–,–
CCC(O)(CC)CS[C@H](C)C1=CC[C@H]2/C(=C/C=C3C[C@@H](O)C(=CCO)[C@H](O)C3)CCC[C@]12C [listing 2 of 2 here],–,9.70,–
CCC(O)(CC)CSC(C)C1=CCC2/C(=C/C=C3/C[C@@H](O)[C@](C)(O)[C@H](O)C3)CCC[C@]12C (stereo partly specified),–,8.72,–
CCC(O)(CC)CCCS[C@@H](C)C1=CC[C@H]2/C(=C/C=C3C[C@@H](O)C[C@H](O)C3)CCC[C@]12C,100%,–,–
CCC(O)(CC)CS[C@H](C)C1=CC[C@H]2/C(=C/C=C3C[C@@H](O)C(C)(O)[C@H](O)C3)CCC[C@]12C (stereo partly specified),12% and 0.5%,–,–
CCC(O)(CC)CS[C@@H](C)C1=CC[C@H]2/C(=C/C=C3C[C@@H](O)C[C@H](O)C3)CCC[C@]12C,60%,–,–
[H][C@@]12CC=C([C@@H](C)SCC(O)(CC)CC)[C@@]1(C)CCC/C2=C\C=C1\C[C@@H](O)[C@H](OCCO)[C@H](O)C1 (stereo partly specified),–,9.94,pEC50 (Bone marrow cell; bone marrow cell): 9.37
C=C1/C(=C\C=C2/CCC[C@]3(C)[C@@H]([C@H](C)CCCC(C)(C)O)CC[C@@H]23)C[C@@H](O)C[C@@H]1O [CALCITRIOL],100%,–,pEC50 (Bone marrow cell; [3]): 8.70
CCC(O)(CC)CSC(C)C1=CCC2/C(=C/C=C3\C[C@@H](O)[C@](C)(O)[C@H](O)C3)CCC[C@]12C (stereo partly specified),–,10.77,–
CCC(O)(CC)CSC(C)C1=CCC2/C(=C/C=C3/C[C@@H](O)[C@H](OCCO)[C@H](O)C3)CCC[C@]12C (stereo partly specified),–,10.57,pEC50 (Bone marrow cell; bone marrow cell): 10.40
CCC(O)(CC)CSC(C)C1=CCC2/C(=C/C=C3C[C@@H](O)C(C)(O)[C@H](O)C3)CCC[C@]12C (stereo partly specified),18% and 1%,–,–
